{
  "source": "ChEMBL document CHEMBL3351316",
  "about": "“Scaffold hopping approach on the route to selective tankyrase inhibitors” (Eur J Med Chem, 2014)",
  "key": {"[1]": {"molecular_target": "Poly [ADP-ribose] polymerase 2 (Homo sapiens) (UniProt Q9UGN5)", "sequence (Q9UGN5 whole entry)": "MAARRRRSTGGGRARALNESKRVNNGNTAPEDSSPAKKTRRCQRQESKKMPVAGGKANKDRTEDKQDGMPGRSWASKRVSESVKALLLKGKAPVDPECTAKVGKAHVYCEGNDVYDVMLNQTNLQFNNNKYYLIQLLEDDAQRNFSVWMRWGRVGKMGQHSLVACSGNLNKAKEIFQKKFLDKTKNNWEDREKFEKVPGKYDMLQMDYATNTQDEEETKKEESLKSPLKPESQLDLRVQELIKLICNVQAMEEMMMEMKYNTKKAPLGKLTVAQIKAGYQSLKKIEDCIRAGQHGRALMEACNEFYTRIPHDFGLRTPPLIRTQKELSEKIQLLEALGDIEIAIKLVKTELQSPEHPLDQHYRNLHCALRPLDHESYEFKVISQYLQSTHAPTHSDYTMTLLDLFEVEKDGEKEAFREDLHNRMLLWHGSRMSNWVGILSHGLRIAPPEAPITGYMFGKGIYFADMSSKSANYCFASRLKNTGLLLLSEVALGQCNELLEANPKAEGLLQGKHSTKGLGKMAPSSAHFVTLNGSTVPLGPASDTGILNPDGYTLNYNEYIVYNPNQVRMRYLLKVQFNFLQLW", "test": "Inhibition of human recombinant PARP2 incubated for 1 hr using histone substrate at 1 uM by luminescence based assay", "outline": "(§1)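 Recombinant PARP enzyme reactions were run in duplicate for 1 h at rt on histone-coated plates in Tris·HCl pH 8.0 buffer with NAD+, biotinylated NAD+ and activated DNA. Detection used streptavidin-HRP for 30 min at rt, then a chemiluminescent developer. % inhibition = 100 − % activity, scaled between the no-compound (100%) and no-enzyme (0%) signals.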"}, "[2]": {"molecular_target": "Poly [ADP-ribose] polymerase 2 (Homo sapiens) (UniProt Q9UGN5)", "test": "Inhibition of human recombinant PARP2 incubated for 1 hr using histone substrate at 10 uM by luminescence based assay", "outline": "as §1"}, "[3]": {"tested_on": "RKO", "test": "Growth inhibition of Wnt-negative human RKO cells at 1 uM to 10 uM", "format": "functional, cell-based"}, "[4]": {"tested_on": "RKO", "test": "Growth inhibition of Wnt-negative human RKO cells at >10 uM", "format": "functional, cell-based"}, "[5]": {"molecular_target": "T1, Protein mono-ADP-ribosyltransferase TIPARP (Homo sapiens) (UniProt Q7Z3E1)", "T1 sequence (whole entry)": "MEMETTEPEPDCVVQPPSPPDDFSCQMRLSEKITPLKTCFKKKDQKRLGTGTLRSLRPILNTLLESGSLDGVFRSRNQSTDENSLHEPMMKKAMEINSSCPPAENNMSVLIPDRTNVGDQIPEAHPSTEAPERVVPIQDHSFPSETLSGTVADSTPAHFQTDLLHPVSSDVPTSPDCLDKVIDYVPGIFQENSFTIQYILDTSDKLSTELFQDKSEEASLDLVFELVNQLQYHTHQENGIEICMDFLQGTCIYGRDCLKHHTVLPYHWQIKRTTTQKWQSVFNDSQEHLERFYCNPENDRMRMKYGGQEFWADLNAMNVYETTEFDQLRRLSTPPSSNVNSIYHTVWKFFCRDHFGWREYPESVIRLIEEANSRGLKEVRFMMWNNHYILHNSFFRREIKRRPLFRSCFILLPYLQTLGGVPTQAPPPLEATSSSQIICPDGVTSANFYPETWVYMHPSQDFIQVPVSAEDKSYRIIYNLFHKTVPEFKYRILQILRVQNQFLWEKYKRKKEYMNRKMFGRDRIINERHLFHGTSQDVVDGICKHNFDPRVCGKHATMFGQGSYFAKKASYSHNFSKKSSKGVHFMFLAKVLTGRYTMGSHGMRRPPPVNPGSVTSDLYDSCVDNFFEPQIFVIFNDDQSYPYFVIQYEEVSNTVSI", "test": "Inhibition of human recombinant PARP7 at 10 uM incubated for 1 hr using NAD+, biotinylated NAD+ and activated DNA by luminescence based assay", "outline": "as §1"}, "[6]": {"molecular_target": "T2, Protein mono-ADP-ribosyltransferase PARP10 (Homo sapiens) (UniProt Q53GL7)", "T2 sequence (whole entry)": "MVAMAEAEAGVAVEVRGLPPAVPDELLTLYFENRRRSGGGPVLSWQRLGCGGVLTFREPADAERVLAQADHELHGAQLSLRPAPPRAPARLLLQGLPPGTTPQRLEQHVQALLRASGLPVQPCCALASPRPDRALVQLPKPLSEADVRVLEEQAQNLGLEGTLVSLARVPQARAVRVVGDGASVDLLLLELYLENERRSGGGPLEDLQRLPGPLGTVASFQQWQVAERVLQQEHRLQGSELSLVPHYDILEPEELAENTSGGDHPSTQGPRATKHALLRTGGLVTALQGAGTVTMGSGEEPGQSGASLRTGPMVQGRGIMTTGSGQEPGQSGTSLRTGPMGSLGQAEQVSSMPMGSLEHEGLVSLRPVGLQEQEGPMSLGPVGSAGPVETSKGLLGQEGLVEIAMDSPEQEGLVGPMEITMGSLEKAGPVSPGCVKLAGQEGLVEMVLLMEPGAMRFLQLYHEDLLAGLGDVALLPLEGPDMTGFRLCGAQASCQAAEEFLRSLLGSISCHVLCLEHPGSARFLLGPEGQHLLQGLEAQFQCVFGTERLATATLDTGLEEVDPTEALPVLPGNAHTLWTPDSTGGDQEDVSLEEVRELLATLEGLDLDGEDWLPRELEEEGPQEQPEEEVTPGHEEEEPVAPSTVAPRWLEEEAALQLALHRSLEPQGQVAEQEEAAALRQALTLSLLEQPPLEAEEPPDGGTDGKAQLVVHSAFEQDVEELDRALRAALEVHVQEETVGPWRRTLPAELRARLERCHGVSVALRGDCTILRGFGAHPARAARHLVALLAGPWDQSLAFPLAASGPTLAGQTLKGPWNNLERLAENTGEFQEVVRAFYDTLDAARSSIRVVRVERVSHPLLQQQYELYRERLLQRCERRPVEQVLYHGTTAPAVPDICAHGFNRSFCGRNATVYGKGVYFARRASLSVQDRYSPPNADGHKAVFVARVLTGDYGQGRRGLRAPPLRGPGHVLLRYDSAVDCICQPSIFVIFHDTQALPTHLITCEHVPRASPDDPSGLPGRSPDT", "test": "Inhibition of human recombinant PARP10 at 10 uM incubated for 1 hr using NAD+, biotinylated NAD+ and activated DNA by luminescence based assay", "outline": "as §1"}, "[7]": {"molecular_target": "T3, Protein mono-ADP-ribosyltransferase PARP11 (Homo sapiens) (UniProt Q9NR21)", "T3 sequence (whole entry)": "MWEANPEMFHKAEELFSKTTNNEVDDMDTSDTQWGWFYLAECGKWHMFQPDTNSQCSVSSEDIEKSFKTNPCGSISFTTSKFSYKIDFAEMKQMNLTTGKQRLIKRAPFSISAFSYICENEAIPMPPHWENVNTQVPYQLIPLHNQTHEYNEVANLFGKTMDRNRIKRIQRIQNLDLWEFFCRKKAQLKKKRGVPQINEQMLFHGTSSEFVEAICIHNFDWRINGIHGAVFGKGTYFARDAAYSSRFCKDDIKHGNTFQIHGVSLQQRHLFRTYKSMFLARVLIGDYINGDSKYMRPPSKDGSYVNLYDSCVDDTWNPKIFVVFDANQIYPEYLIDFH", "test": "Inhibition of human recombinant PARP11 at 10 uM incubated for 1 hr using NAD+, biotinylated NAD+ and activated DNA by luminescence based assay", "outline": "as §1"}, "[8]": {"molecular_target": "Protein mono-ADP-ribosyltransferase PARP14 (Homo sapiens) (UniProt Q460N5)", "sequence (Q460N5 whole entry)": "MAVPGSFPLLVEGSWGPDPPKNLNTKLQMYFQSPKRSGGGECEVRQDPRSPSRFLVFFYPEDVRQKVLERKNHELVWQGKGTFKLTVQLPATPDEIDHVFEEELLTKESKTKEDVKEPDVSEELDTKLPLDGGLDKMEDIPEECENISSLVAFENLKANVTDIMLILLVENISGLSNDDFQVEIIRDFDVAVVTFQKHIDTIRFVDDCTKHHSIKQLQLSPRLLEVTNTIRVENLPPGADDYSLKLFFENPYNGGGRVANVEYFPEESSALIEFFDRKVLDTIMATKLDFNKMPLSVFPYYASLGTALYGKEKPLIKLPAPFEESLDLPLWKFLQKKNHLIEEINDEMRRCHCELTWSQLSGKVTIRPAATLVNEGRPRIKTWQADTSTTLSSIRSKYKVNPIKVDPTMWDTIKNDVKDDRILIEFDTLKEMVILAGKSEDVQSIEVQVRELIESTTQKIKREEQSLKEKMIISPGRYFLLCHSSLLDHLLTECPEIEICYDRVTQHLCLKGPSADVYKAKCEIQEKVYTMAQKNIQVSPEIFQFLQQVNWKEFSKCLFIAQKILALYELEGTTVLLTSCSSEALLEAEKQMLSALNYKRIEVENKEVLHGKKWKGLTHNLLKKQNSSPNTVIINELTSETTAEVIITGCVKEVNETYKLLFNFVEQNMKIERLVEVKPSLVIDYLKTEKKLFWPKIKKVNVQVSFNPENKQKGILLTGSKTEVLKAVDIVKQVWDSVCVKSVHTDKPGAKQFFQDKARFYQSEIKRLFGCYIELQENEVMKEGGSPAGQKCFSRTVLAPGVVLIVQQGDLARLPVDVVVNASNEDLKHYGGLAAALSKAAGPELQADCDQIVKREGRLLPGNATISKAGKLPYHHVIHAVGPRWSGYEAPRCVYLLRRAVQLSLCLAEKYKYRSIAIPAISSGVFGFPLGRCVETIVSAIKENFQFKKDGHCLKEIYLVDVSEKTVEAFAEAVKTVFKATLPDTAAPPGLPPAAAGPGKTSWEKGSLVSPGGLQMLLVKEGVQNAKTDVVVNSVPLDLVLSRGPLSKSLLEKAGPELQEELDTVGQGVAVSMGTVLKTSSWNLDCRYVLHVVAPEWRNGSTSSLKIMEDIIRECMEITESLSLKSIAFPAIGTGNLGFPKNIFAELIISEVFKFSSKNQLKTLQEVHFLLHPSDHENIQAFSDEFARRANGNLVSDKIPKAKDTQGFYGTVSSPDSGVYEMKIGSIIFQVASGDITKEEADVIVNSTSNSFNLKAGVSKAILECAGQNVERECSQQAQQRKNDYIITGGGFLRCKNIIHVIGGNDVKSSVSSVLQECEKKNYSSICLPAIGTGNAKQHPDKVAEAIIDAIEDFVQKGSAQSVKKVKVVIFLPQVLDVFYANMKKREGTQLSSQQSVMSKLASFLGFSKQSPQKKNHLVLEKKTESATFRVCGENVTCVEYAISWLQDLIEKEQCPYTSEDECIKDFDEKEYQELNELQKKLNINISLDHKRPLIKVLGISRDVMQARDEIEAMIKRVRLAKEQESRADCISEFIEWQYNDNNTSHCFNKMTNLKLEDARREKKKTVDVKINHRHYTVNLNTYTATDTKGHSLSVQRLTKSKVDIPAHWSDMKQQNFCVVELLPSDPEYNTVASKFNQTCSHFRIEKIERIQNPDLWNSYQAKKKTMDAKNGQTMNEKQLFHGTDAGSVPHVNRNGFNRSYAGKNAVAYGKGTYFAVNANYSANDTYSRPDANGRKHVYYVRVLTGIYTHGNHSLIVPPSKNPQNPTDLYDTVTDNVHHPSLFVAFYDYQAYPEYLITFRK", "test": "Inhibition of human recombinant PARP14 at 10 uM incubated for 1 hr using NAD+, biotinylated NAD+ and activated DNA by luminescence based assay", "outline": "as §1"}},
  "note": "Calls of active or inactive are those of the source. No cut-off for these calls is given here.",
  "data": [
    {"smiles": "CC(C)(C)c1ccc(-c2nc3c(sc4ccccc43)c(=O)[nH]2)cc1", "values": [
      {"measurement": "inhibition", "setting": "[1]", "result": 4, "unit": "%"},
      {"measurement": "inhibition", "setting": "[2]", "result": 0, "unit": "%"},
      {"measurement": "growth inhibition (GI)", "setting": "[3]", "result": "inactive"},
      {"measurement": "growth inhibition (GI)", "setting": "[4]", "result": "Active"},
      {"measurement": "inhibition", "setting": "[5]", "result": 7, "unit": "%"},
      {"measurement": "inhibition", "setting": "[6]", "result": 3, "unit": "%"},
      {"measurement": "inhibition", "setting": "[7]", "result": 10, "unit": "%"},
      {"measurement": "inhibition", "setting": "[8]", "result": 0, "unit": "%"}
    ]}
  ]
}
